ChEMBL document CHEMBL5154895, “Mechanistic Studies and In Vivo Efficacy of an Oxadiazole-Containing Antibiotic” (J Med Chem, 2022)
Values after ≈ are worked out from the molar mass of the structure shown. Active and inactive are the calls of the source. The calls are words filed in the database; no cut-off is given here.

Legend:
[1] = system: Staphylococcus aureus; test: Antibacterial activity against vancomycin-resistant Staphylococcus aureus 9 assessed as inhibition of bacterial growth incubated for 18 to 20 hrs by broth microdilution method; type: functional; conditions: time 18-20 hrs
Outline: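 Broth microdilution per CLSI. Inoculum was set to 0.5 McFarland and diluted in CAMHB to about 5×10^5 CFU/mL. Serial dilutions of agent were incubated aerobically at 37 °C for 18–20 h. MIC was read visually as the lowest concentration with complete growth inhibition.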

[2] = system: Streptococcus pyogenes; test: Antibacterial activity against Streptococcus pyogenes MGAS 9882 assessed as inhibition of bacterial growth incubated for 18 to 20 hrs by broth microdilution method; type: functional; conditions: time 18-20 hrs
Outline: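 Broth microdilution with a 0.5 McFarland inoculum diluted in tryptic soy broth to about 5 × 10^5 CFU/mL. Serial compound dilutions incubated aerobically at 37° C for 18–20 hours. MIC read visually as the lowest concentration with no growth.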

[3] = system: Mus musculus; test: Acceleration of wound healing in methicillin-resistant Staphylococcus aureus USA300 infected Balb/c mouse model assessed as reduction in MCP-1 protein level in skin wounds administered topically twice daily 2 days post infection and measured after 5 days post compound treatment; type: functional, organism-based; conditions: time 5.0 day
Outline: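 Mice had two 6-mm dorsal excisional wounds, each infected with 20 μL of 4.2×10^9 CFU/mL MRSA USA300 and covered with Tegaderm. Treatment began 2 days after infection (n=5 per group): 2% compound in petroleum jelly applied topically twice daily for 5 days. Right-wound homogenates in PBS were centrifuged, supernatants pooled per group, and protein normalised by BCA. Cytokines were measured by mouse cytokine array (pg/mL).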

[4] = system: Staphylococcus aureus; test: Downregulation of GloB protein expression in Staphylococcus aureus assessed as log2 of fold change in protein level measured after 2 hrs by LC-MS/MS analysis relative to control; type: functional
Outline: (§1)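 S. aureus ATCC 25923 at OD600 0.6 was treated with compound or DMSO for 2 h at 37 °C, normalised to OD600 1.1, and washed in PBS. Cells were pressure-lysed in 100 mM ammonium bicarbonate, then acetone-precipitated, reduced with DTT, alkylated with iodoacetamide, and digested with trypsin/Lys-C. Peptides were desalted and run on LC-MS/MS. Label-free quantitation used proteins present in all 3 samples, filtered at p<0.05 against DMSO.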

[5] = system: Staphylococcus aureus; test: Downregulation of hydrolase protein expression in Staphylococcus aureus measured after 2 hrs by LC-MS/MS analysis; type: functional; outline: as §1
[6] = system: Staphylococcus aureus; test: Downregulation of EssB protein expression in Staphylococcus aureus assessed as log2 of fold change in protein level measured after 2 hrs by LC-MS/MS analysis relative to control; type: functional; outline: as §1
[7] = system: Staphylococcus aureus; test: Upregulation of peptidase M23 protein expression in Staphylococcus aureus assessed as log2 of fold change in protein level measured after 2 hrs by LC-MS/MS analysis relative to control; type: functional
Outline: (§2)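 S. aureus ATCC 25923 at OD600 0.6 exposed to compound or DMSO control for 2 h at 37°C, normalized to OD600 1.1 and PBS-washed. Cells were pressure-cycling lysed in 100 mM ammonium bicarbonate, and 50 μg protein was acetone-precipitated, reduced and alkylated, then Trypsin/Lys-C digested and C18-desalted. About 1 μg peptides went to LC-MS/MS. Label-free quantitation kept proteins present in all 3 samples, filtered at p <0.05.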

[8] = system: Staphylococcus aureus; test: Upregulation of DUF4930 domain-containing protein expression in Staphylococcus aureus measured after 2 hrs by LC-MS/MS analysis; type: functional; outline: as §2
[9] = system: Staphylococcus aureus; test: Upregulation of siderophore biosynthesis protein SbnE expression in Staphylococcus aureus measured after 2 hrs by LC-MS/MS analysis; type: functional; outline: as §2
[10] = system: Staphylococcus aureus; test: Upregulation of zinc ABC transporter ATP-binding protein expression in Staphylococcus aureus measured after 2 hrs by LC-MS/MS analysis; type: functional; outline: as §2
[11] = system: Staphylococcus aureus; test: Upregulation of acyl phosphatase expression in Staphylococcus aureus measured after 2 hrs by LC-MS/MS analysis; type: functional; outline: as §2
[12] = system: Staphylococcus aureus; test: Downregulation of glutamyl endopeptidase protein expression in Staphylococcus aureus measured after 2 hrs by LC-MS/MS analysis; type: functional; outline: as §1
[13] = system: Staphylococcus aureus; test: Upregulation of L-serine dehydratase, iron-sulfurdependent subunit alpha expression in Staphylococcus aureus measured after 2 hrs by LC-MS/MS analysis; type: functional; outline: as §2
[14] = system: Staphylococcus aureus; test: Upregulation of 23S rRNA (pseudouridine(1915)-N(3))-methyltransferase RImH expression in Staphylococcus aureus measured after 2 hrs by LC-MS/MS analysis; type: functional; outline: as §2
[15] = system: Staphylococcus aureus; test: Downregulation of nucleoside permease protein expression in Staphylococcus aureus measured after 2 hrs by LC-MS/MS analysis; type: functional; outline: as §2
[16] = system: Staphylococcus aureus; test: Downregulation of CarB protein expression in Staphylococcus aureus assessed as log2 of fold change in protein level measured after 2 hrs by LC-MS/MS analysis relative to control; type: functional; outline: as §1
[17] = system: Streptococcus pneumoniae; test: Antibacterial activity against cephalosporin-resistant Streptococcus pneumoniae ATCC 51916 assessed as inhibition of bacterial growth incubated for 18 to 20 hrs by broth microdilution method; type: functional; conditions: time 18-20 hrs
Outline: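 Broth microdilution per CLSI. S. pneumoniae was diluted to about 5×10^5 CFU/mL in TSB and incubated with serial dilutions of agent at 37 °C for 18–20 h under 5% CO2. MIC was read visually as the lowest concentration completely inhibiting growth.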

[18] = system: Staphylococcus aureus; test: Downregulation of Nuc protein expression in Staphylococcus aureus assessed as log2 of fold change in protein level measured after 2 hrs by LC-MS/MS analysis relative to control; type: functional; outline: as §1
[19] = system: Staphylococcus aureus; test: Downregulation of Als protein expression in Staphylococcus aureus assessed as log2 of fold change in protein level measured after 2 hrs by LC-MS/MS analysis relative to control; type: functional; outline: as §1
[20] = system: Staphylococcus aureus; test: Antibacterial activity against Staphylococcus aureus MRSA ATCC 33592 assessed as inhibition of bacterial growth incubated for 18 to 20 hrs by broth microdilution method; type: functional; conditions: time 18-20 hrs
Outline: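 Broth microdilution per CLSI. Inoculum at 0.5 McFarland, diluted in cation-adjusted Mueller Hinton broth to about 5 × 10^5 CFU/mL. Serial compound dilutions incubated aerobically at 37° C for 18–20 hours. MIC taken as the lowest concentration completely inhibiting visible growth.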

[21] = system: Staphylococcus aureus; test: Downregulation of sodium ABC transporter ATP-binding protein expression in Staphylococcus aureus measured after 2 hrs by LC-MS/MS analysis; type: functional; outline: as §2
[22] = Toxicity in Balb/c mouse infected with methicillin-resistant Staphylococcus aureus USA300 assessed as necrosis administered topically twice daily 2 days post infection and measured after 5 days post compound treatment by H and E staining based histopathological analysis; conditions: in vivo, topical_or_ocular, 120 h, time 5 day
Outline: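 MRSA USA300-infected punch wounds in mice, n=5. Topical 2% agent or petroleum jelly vehicle twice daily from day 2 for 5 days. The left wound was formalin-fixed, cut into 4-μm sections and H&E-stained. Whole slides were scanned and assessed by a board-certified veterinary pathologist for necrosis, inflammation, haemorrhage and related features.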

CC1CC(C)CN(S(=O)(=O)c2ccc(C(=O)Nc3nnc(-c4ccc(C(F)(F)F)cc4)o3)cc2)C1 (configuration not stated)
MIC [1]: 0.25 µg/mL (≈ 0.492 µM)
MIC [2]: 0.06 µg/mL (≈ 0.118 µM)
Activity [3]: Active
log2FC [4]: -2
Activity [5]: Active
log2FC [6]: -3.3
log2FC [7]: 2
Activity [8]: Active
Activity [9]: Active
Activity [10]: Active
Activity [11]: Active
Activity [12]: Active
Activity [13]: Active
Activity [14]: Active
Activity [15]: Active
log2FC [16]: -2
MIC [17]: 0.06 µg/mL (≈ 0.118 µM)
log2FC [18]: -5.1
log2FC [19]: -2.7
MIC [20]: 0.25 µg/mL (≈ 0.492 µM)
Activity [21]: Active
Activity [22]: Toxic
